Results: ChEMBL document CHEMBL1687826, “Flow cytometry as a tool to determine the effects of cell wall-active antibiotics on vancomycin-susceptible and -resistant Enterococcus faecalis strains” (Antimicrob Agents Chemother, 2011)
Calls of active or inactive are those of the source. The rule behind the calls is not given here.

Tests used:
Enterococcus faecalis [1] = assay: Drug uptake in vancomycin-susceptible Enterococcus faecalis JH2-2 assessed as red-fluorescent bacteria at 1 times MIC after 1 hr by confocal microscopy
Enterococcus faecalis [2] = assay: Drug uptake in vancomycin[…]-type Enterococcus faecalis BM4316 assessed as red-fluorescent bacteria at 1 times MIC after 1 hr by confocal microscopy
Enterococcus faecalis [3] = assay: Drug uptake in vancomycin[…]-type Enterococcus faecalis BM4275 assessed as red-fluorescent bacteria at 1 times MIC after 1 hr by confocal microscopy
Enterococcus faecalis [4] = assay: Antibacterial activity against vancomycin-susceptible Enterococcus faecalis JH2-2 using BHI broth by macrodilution method; type: functional
Procedure, shortened: (§1)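 Macrodilution per CLSI in BHI broth at 37°C, with 50 μg/ml free Ca2+ for daptomycin; MIC read as lowest concentration with no growth after 1 day.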

Enterococcus faecalis [5] = assay: Antibacterial activity against […] Enterococcus faecalis BM4316 using BHI broth by macrodilution method; type: functional
Procedure, shortened: as §1

Enterococcus faecalis [6] = assay: Antibacterial activity against […] Enterococcus faecalis BM4275 using BHI broth by macrodilution method; type: functional
Procedure, shortened: as §1

Enterococcus faecalis [7] = assay: Antibacterial activity against vancomycin-susceptible Enterococcus faecalis JH2-2 assessed as increase in cell size at 0.25 times MIC after 30 to 90 mins by flow cytometric analysis relative to control; type: functional, organism-based
Procedure, shortened: (§2)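 10^5 CFU/ml exponential cells in BHI, 37°C, exposed to 0.25× or 1× MIC (daptomycin with 50 μg/ml free Ca2+) for 30, 60, 90 min, then diluted to ca. 10^4 CFU/ml in PBS. Flow cytometry forward scatter, log amplifiers, 5,000 events; % increase in size versus untreated control, triplicate, mean ± SD; Kruskal-Wallis then Mann-Whitney.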

Enterococcus faecalis [8] = assay: Antibacterial activity against […] Enterococcus faecalis BM4316 assessed as increase in cell size at 0.25 times MIC after 30 to 90 mins by flow cytometric analysis relative to control; type: functional, organism-based
Procedure, shortened: as §2

Enterococcus faecalis [9] = assay: Antibacterial activity against […] Enterococcus faecalis BM4275 assessed as increase in cell size at 0.25 times MIC after 30 to 90 mins by flow cytometric analysis relative to control; type: functional, organism-based
Procedure, shortened: as §2

Enterococcus faecalis [10] = assay: Antibacterial activity against […] Enterococcus faecalis BM4316 assessed as membrane potential/size ratio at 0.25 to 1 times MIC after 1 hr […]; type: functional, organism-based
Enterococcus faecalis [11] = assay: Antibacterial activity against […] Enterococcus faecalis BM4275 assessed as membrane potential/size ratio at 0.25 to 1 times MIC after 1 hr […]; type: functional, organism-based
Enterococcus faecalis [12] = assay: Antibacterial activity against vancomycin-susceptible Enterococcus faecalis JH2-2 assessed as decrease in bacterial count at 4 times MIC after 180 mins using BHI broth; type: functional, organism-based
Procedure, shortened: (§3)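 Exponential-phase suspension (10^5 CFU/ml) in BHI, 37°C, exposed to 4× MIC for 180 min alongside antibiotic-free control; daptomycin medium carried 50 μg/ml free Ca2+. Survivors counted on BHI agar; value is mean difference in log10 CFU/ml with versus without antibiotic, 4 independent experiments, mean ± SD.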

Enterococcus faecalis [13] = assay: Antibacterial activity against […] Enterococcus faecalis BM4316 assessed as decrease in bacterial count at 4 times MIC after 180 mins using BHI broth; type: functional, organism-based
Procedure, shortened: as §3

Enterococcus faecalis [14] = assay: Antibacterial activity against […] Enterococcus faecalis BM4275 assessed as decrease in bacterial count at 4 times MIC after 180 mins using BHI broth; type: functional, organism-based
Procedure, shortened: as §3

Enterococcus faecalis [15] = assay: Antibacterial activity against vancomycin-susceptible Enterococcus faecalis JH2-2 assessed as membrane potential/size ratio at 0.25 to 1 times MIC after 1 hr by flow cytometry
Enterococcus faecalis [16] = assay: Antibacterial activity against […] Enterococcus faecalis BM4316 assessed as dismorphic bacterial chains at 1 times MIC after 1 hr by confocal microscopy
Enterococcus faecalis [17] = assay: Antibacterial activity against […] Enterococcus faecalis BM4275 assessed as dismorphic bacterial chains at 1 times MIC after 1 hr by confocal microscopy
Enterococcus faecalis [18] = assay: Antibacterial activity against vancomycin-susceptible Enterococcus faecalis JH2-2 assessed as dismorphic bacterial chains at 1 times MIC after 1 hr using BacLight Live/Dead kit by confocal microscopy
Enterococcus faecalis [19] = assay: Antibacterial activity against vancomycin-susceptible Enterococcus faecalis JH2-2 assessed as increase in cell size at 1 times MIC after 30 to 90 mins by flow cytometric analysis relative to control; type: functional, organism-based
Procedure, shortened: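 Exponentially growing cells at 10^5 CFU/ml in BHI broth at 37°C were exposed to 0.25× or 1× MIC and sampled at 30, 60 and 90 min. Untreated controls were run alongside. Cells were diluted to ca. 10^4 CFU/ml in PBS and gated on log forward scatter for 5,000 events. Runs were in triplicate, reported as mean % size increase versus control.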

Enterococcus faecalis [20] = assay: Antibacterial activity against […] Enterococcus faecalis BM4316 assessed as increase in cell size at 1 times MIC after 30 to 90 mins by flow cytometric analysis relative to control; type: functional, organism-based
Procedure, shortened: as §2

Enterococcus faecalis [21] = assay: Antibacterial activity against […] Enterococcus faecalis BM4275 assessed as increase in cell size at 1 times MIC after 30 to 90 mins by flow cytometric analysis relative to control; type: functional, organism-based
Procedure, shortened: as §2

Enterococcus faecalis [22] = assay: Antibacterial activity against vancomycin-susceptible Enterococcus faecalis JH2-2 assessed as change in CFU count at 1 times MIC after 30 to 90 mins; type: functional, organism-based
Procedure, shortened: (§4)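 Exponentially growing cells, 10^5 CFU/ml in BHI at 37°C, exposed to 1× MIC antibiotic (daptomycin medium with 50 μg/ml free Ca2+) for 30, 60 and 90 min; viable counts by enumeration on BHI agar.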

Enterococcus faecalis [23] = assay: Antibacterial activity against […] Enterococcus faecalis BM4316 assessed as change in CFU count at 1 times MIC after 30 to 90 mins; type: functional, organism-based
Procedure, shortened: as §4

Enterococcus faecalis [24] = assay: Antibacterial activity against […] Enterococcus faecalis BM4275 assessed as change in CFU count at 1 times MIC after 30 to 90 mins; type: functional, organism-based
Procedure, shortened: as §4

Staphylococcus aureus = assay: Antibacterial activity against Staphylococcus aureus ATCC 29213 assessed as cells with altered cell wall morphology at 8 times MIC after 60 mins; type: functional

For CN[C@H](CC(C)C)C(=O)N[C@H]1C(=O)N[C@@H](CC(N)=O)C(=O)N[C@H]2C(=O)N[C@H]3C(=O)N[C@H](C(=O)N[C@H](C(=O)O)c4cc(O)cc(O)c4-c4cc3ccc4O)[C@H](O)c3ccc(c(Cl)c3)Oc3cc2cc(c3O[C@@H]2O[C@H](CO)[C@@H](O)[C@H](O)[C@H]2O[C@H]2C[C@](C)(NCCCCNc3cc(C(F)(F)F)nc4cc(Cl)ccc34)[C@H](O)[C@H](C)O2)Oc2ccc(cc2Cl)[C@H]1O [listing 1 of 2 here], the Drug uptake (Enterococcus faecalis [1]) was “Active”, the Drug uptake (Enterococcus faecalis [2]) was “Active” and the Drug uptake (Enterococcus faecalis [3]) was “Active”.

CCCCCCCCCCNCCN[C@@]1(C)C[C@H](O[C@H]2[C@H](Oc3c4cc5cc3Oc3ccc(cc3Cl)[C@@H](O)[C@@H](NC(=O)[C@@H](CC(C)C)NC)C(=O)N[C@@H](CC(N)=O)C(=O)N[C@H]5C(=O)N[C@H]3C(=O)N[C@H](C(=O)N[C@H](C(=O)O)c5cc(O)c(CNCP(=O)(O)O)c(O)c5-c5cc3ccc5O)[C@H](O)c3ccc(c(Cl)c3)O4)O[C@H](CO)[C@@H](O)[C@@H]2O)O[C@@H](C)[C@H]1O [TELAVANCIN] gave an Activity (Enterococcus faecalis [4]) of 1 µg/mL, an Activity (Enterococcus faecalis [5]) of 4 µg/mL and an Activity (Enterococcus faecalis [6]) of 1 µg/mL. The Activity (Enterococcus faecalis [7]) was “Active”, the Activity (Enterococcus faecalis [8]) was “Active” and the Activity (Enterococcus faecalis [9]) was “Active”. The Activity (Enterococcus faecalis [10]) was “inactive”, the Activity (Enterococcus faecalis [11]) was “inactive” and the Activity (Enterococcus faecalis [12]) was “Active”. The Activity (Enterococcus faecalis [13]) was “Active”, the Activity (Enterococcus faecalis [14]) was “Active” and the Drug uptake (Enterococcus faecalis [1]) was “Active”. The Drug uptake (Enterococcus faecalis [2]) was “Active”, the Drug uptake (Enterococcus faecalis [3]) was “Active” and the Activity (Enterococcus faecalis [15]) was “inactive”. For the same compound, the Activity (Enterococcus faecalis [16]) was “inactive”, the Activity (Enterococcus faecalis [17]) was “inactive” and the Activity (Enterococcus faecalis [18]) was “inactive”.

For CN[C@H](CC(C)C)C(=O)N[C@H]1C(=O)N[C@@H](CC(N)=O)C(=O)N[C@H]2C(=O)N[C@H]3C(=O)N[C@H](C(=O)N[C@H](C(=O)O)c4cc(O)cc(O)c4-c4cc3ccc4O)[C@H](O)c3ccc(c(Cl)c3)Oc3cc2cc(c3O[C@@H]2O[C@H](CO)[C@@H](O)[C@H](O)[C@H]2O[C@H]2C[C@](C)(NCCCCNc3cc(C(F)(F)F)nc4cc(Cl)ccc34)[C@H](O)[C@H](C)O2)Oc2ccc(cc2Cl)[C@H]1O [listing 2 of 2 here], the Activity (Enterococcus faecalis [4]) was 0.5 µg/mL, the Activity (Enterococcus faecalis [5]) was 4 µg/mL and the Activity (Enterococcus faecalis [6]) was 2 µg/mL.

CN[C@H](CC(C)C)C(=O)N[C@H]1C(=O)N[C@@H](CC(N)=O)C(=O)N[C@H]2C(=O)N[C@H]3C(=O)N[C@H](C(=O)N[C@@H](C(=O)O)c4cc(O)cc(O)c4-c4cc3ccc4O)[C@H](O)c3ccc(c(Cl)c3)Oc3cc2cc(c3O[C@@H]2O[C@H](CO)[C@@H](O)[C@H](O)[C@H]2O[C@H]2C[C@](C)(NCCCCNc3cc(C(F)(F)F)nc4cc(Cl)ccc34)[C@H](O)[C@H](C)O2)Oc2ccc(cc2Cl)[C@H]1O was tested, and the Activity (Enterococcus faecalis [7]) was “Active”, the Activity (Enterococcus faecalis [8]) was “Active” and the Activity (Enterococcus faecalis [10]) was “inactive”. The Activity (Enterococcus faecalis [11]) was “inactive”, the Activity (Enterococcus faecalis [12]) was “Active” and the Activity (Enterococcus faecalis [13]) was “Active”. For the same compound, the Activity (Enterococcus faecalis [14]) was “Active”, the Activity (Enterococcus faecalis [15]) was “inactive” and the Activity (Enterococcus faecalis [16]) was “inactive”. For the same compound, the Activity (Enterococcus faecalis [17]) was “inactive” and the Activity (Enterococcus faecalis [18]) was “inactive”.

In the case of CCCCCCCCCC(=O)N[C@@H](Cc1c[nH]c2ccccc12)C(=O)N[C@H](CC(N)=O)C(=O)N[C@@H](CC(=O)O)C(=O)N[C@@H]1C(=O)NCC(=O)N[C@@H](CCCN)C(=O)N[C@@H](CC(=O)O)C(=O)N[C@H](C)C(=O)N[C@@H](CC(=O)O)C(=O)NCC(=O)N[C@H](CO)C(=O)N[C@@H]([C@H](C)CC(=O)O)C(=O)N[C@@H](CC(=O)c2ccccc2N)C(=O)O[C@@H]1C, the Activity (Enterococcus faecalis [4]) is reported as 2 µg/mL, the Activity (Enterococcus faecalis [5]) is reported as 2 µg/mL and the Activity (Enterococcus faecalis [6]) is reported as 2 µg/mL. The Activity (Enterococcus faecalis [7]) was “Active”, the Activity (Enterococcus faecalis [8]) was “Active” and the Activity (Enterococcus faecalis [9]) was “Active”. For the same compound, the Activity (Enterococcus faecalis [19]) was “Active”, the Activity (Enterococcus faecalis [20]) was “Active” and the Activity (Enterococcus faecalis [21]) was “Active”. For the same compound, the Activity (Enterococcus faecalis [22]) was “Active”, the Activity (Enterococcus faecalis [23]) was “Active” and the Activity (Enterococcus faecalis [24]) was “Active”. For the same compound, the Activity (Enterococcus faecalis [10]) was “inactive”, the Activity (Enterococcus faecalis [11]) was “inactive” and the Activity (Staphylococcus aureus) was greater than 90%. The Activity (Enterococcus faecalis [12]) was “Active”, the Activity (Enterococcus faecalis [13]) was “Active” and the Activity (Enterococcus faecalis [14]) was “Active”. The Drug uptake (Enterococcus faecalis [1]) was “Active”, the Drug uptake (Enterococcus faecalis [2]) was “Active” and the Drug uptake (Enterococcus faecalis [3]) was “Active”. For the same compound, the Activity (Enterococcus faecalis [15]) was “inactive”, the Activity (Enterococcus faecalis [16]) was “Active” and the Activity (Enterococcus faecalis [17]) was “Active”. For the same compound, the Activity (Enterococcus faecalis [18]) was “Active”.

For CN[C@H](CC(C)C)C(=O)N[C@H]1C(=O)N[C@@H](CC(N)=O)C(=O)N[C@H]2C(=O)N[C@H]3C(=O)N[C@H](C(=O)N[C@H](C(=O)O)c4cc(O)cc(O)c4-c4cc3ccc4O)[C@H](O)c3ccc(c(Cl)c3)Oc3cc2cc(c3O[C@@H]2O[C@H](CO)[C@@H](O)[C@H](O)[C@H]2O[C@H]2C[C@](C)(N)[C@H](O)[C@H](C)O2)Oc2ccc(cc2Cl)[C@H]1O [VANCOMYCIN], the Activity (Enterococcus faecalis [4]) was 4 µg/mL, the Activity (Enterococcus faecalis [5]) was 512 µg/mL and the Activity (Enterococcus faecalis [6]) was 256 µg/mL. For the same compound, the Activity (Enterococcus faecalis [7]) was “Active”, the Activity (Enterococcus faecalis [19]) was “Active” and the Activity (Enterococcus faecalis [10]) was “inactive”. The Activity (Enterococcus faecalis [11]) was “inactive”, the Activity (Enterococcus faecalis [12]) was “Active” and the Activity (Enterococcus faecalis [13]) was “Active”. The Activity (Enterococcus faecalis [14]) was “Active”, the Drug uptake (Enterococcus faecalis [1]) was “Active” and the Drug uptake (Enterococcus faecalis [2]) was “Active”. For the same compound, the Drug uptake (Enterococcus faecalis [3]) was “Active”, the Activity (Enterococcus faecalis [15]) was “inactive” and the Activity (Enterococcus faecalis [16]) was “inactive”. The Activity (Enterococcus faecalis [17]) was “inactive” and the Activity (Enterococcus faecalis [18]) was “inactive”.
